Laboratory results as given in ChEMBL document CHEMBL1121825, “A potent, new, sedative--hypnotic agent: 5,7-dihydro-5,5,7,7-tetramethyl-3-(3-nitrophenyl)furo[3,4-e]-as-triazine 4-oxide” (J Med Chem, 1981).

Tests used:
Mus musculus [1] = test: Ability to reinduce anesthesia in mice as a measure of in vivo sedative-hypnotic activity; format: functional
Method in brief: (§1)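 Male Royal Hart mice (20–25 g) were anesthetized with hexobarbital 70.0 mg/kg iv. While they were regaining the righting reflex, compound was given ip. Reinduction was scored as loss of righting reflex for 10 min. ED50 (mg/kg) is the dose reinducing anesthesia in 50% of mice, estimated by probit analysis (Miller–Tainter).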

Mus musculus [2] = test: Tested for ability to reinduce anesthesia in mice when administered intraperitoneally as a measure of in vivo sedative-hypnotic activity; D represents Toxic; format: functional, organism-based; method in brief: as §1
Mus musculus [3] = test: Compound was tested for mortality in mice when administered perorally; format: functional; conditions: po
Method in brief: (§2)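 Groups of five male Royal Hart mice (20–25 g) received test drug ip or orally 1 h before seizure induction with SaH 41-178 (50.0 mg/kg ip). ED50 is the dose preventing tonic convulsions or death in 50% of animals, by probit analysis.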

Mus musculus [4] = test: Ataxia effect in mice was tested when the compound was administered intraperitoneally; format: functional; conditions: ip
Method in brief: (§3)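 Modified Irwin observational screen in male Royal Hart mice (20–25 g). ED50 (mg/kg) by probit analysis; at least 20 animals per drug.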

[5] = Acute toxicity in mice after 72 hours when administered perorally; format: organism-based; conditions: mouse, in vivo, po
Method in brief: (§4)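 Male Royal Hart mice (20–25 g) dosed intraperitoneally or orally; deaths scored at 2 h and 72 h. LD50 (mg/kg) estimated by probit analysis (Miller–Tainter), with at least 20 animals per drug.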

[6] = Acute toxicity in mice after 72 hours when administered intraperitoneally; format: organism-based; conditions: mouse, in vivo, ip; method in brief: as §4
Mus musculus [7] = test: Compound was tested for tonic convulsions when administered perorally; format: functional; conditions: po; method in brief: as §2
Mus musculus [8] = test: Compound was tested for tonic convulsions when administered intraperitoneally; format: functional; conditions: ip; method in brief: as §2
Rattus norvegicus [9] = test: Ataxia effect in rats was tested when the compound was administered perorally; format: functional; conditions: po
Method in brief: (§5)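 Modified Irwin behavioural observation in male Wistar rats (130–160 g). ED50 (mg/kg) obtained by probit analysis; minimum 20 animals per drug.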

Mus musculus [10] = test: Hypomotility effect in mice was tested when the compound was administered perorally; format: functional; conditions: po
Method in brief: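 Modified Irwin behavioral observation in male Royal Hart mice (20–25 g), observed for 2 h after dosing. ED50 (mg/kg) estimated by probit analysis per Miller and Tainter. At least 20 animals per drug.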

[11] = Acute toxicity in mice after 2 hours when administered perorally; format: organism-based; conditions: mouse, in vivo, po; method in brief: as §4
Mus musculus [12] = test: Ataxia effect in mice was tested when the compound was administered perorally; format: functional; conditions: po
Method in brief: (§6)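 Male Royal Hart mice (20–25 g) were dosed orally and scored in a modified Irwin behavioural observation screen. ED50 values (mg/kg) were estimated by probit analysis after Miller and Tainter, with at least 20 animals per drug. Values were reported as ED50 ± SE, or as the evaluation at the highest nontoxic dose used.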

Mus musculus [13] = test: Compound was tested for reinduction of anesthesia in mice when administered intraperitoneally; format: functional; conditions: ip
Method in brief: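 Male Royal Hart mice (20–25 g) anaesthetised with hexobarbital (70.0 mg/kg iv) were given drug ip as they regained the righting reflex (modified Winter method). ED50 is the dose producing loss of righting reflex for 10 min in 50% of mice, by probit analysis.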

Mus musculus [14] = test: Compound was tested for mortality in mice when administered intraperitoneally; format: functional; conditions: ip
Method in brief: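 Male Royal Hart mice (20–25 g), groups of five, dosed ip 1 h before SaH 41-178 (50.0 mg/kg ip) to evoke seizures. ED50 is the dose preventing death in 50% of animals, estimated by probit analysis. At least 20 animals per drug.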

Mus musculus [15] = test: Hypomotility effect in mice was tested when the compound was administered intraperitoneally; format: functional; conditions: ip; method in brief: as §3
Mus musculus [16] = test: Prehensile effect in mice was tested when the compound was administered perorally; format: functional; conditions: po
Method in brief: (§7)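 Oral dosing of male Royal Hart mice (20–25 g), scored by a modified Irwin behavioural screen. ED50 (mg/kg) estimated by probit analysis; at least 20 animals per drug.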

Rattus norvegicus [17] = test: Hypomotility effect in rats was tested when the compound was administered perorally; format: functional; conditions: po; method in brief: as §5
[18] = Acute toxicity in rats after 72 hours when administered perorally; format: organism-based; conditions: rat, in vivo, po
Method in brief: (§8)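 Male Wistar rats (130–160 g) dosed orally; lethality read at 2 h and 72 h. LD50 (mg/kg) derived by probit analysis (Miller–Tainter), using a minimum of 20 animals per drug.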

Mus musculus [19] = test: Prehensile effect in mice was tested when the compound was administered intraperitoneally; format: functional; conditions: ip; method in brief: as §3
Mus musculus [20] = test: Compound was tested for rotarod motor coordination in mice when administered intraperitoneally; format: functional; conditions: ip
Method in brief: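 Male Royal Hart mice (20–25 g), groups of five, were trained to ride a corrugated-paper-covered rod turning at 15 rpm for 60–90 s. They were retested 30 and 60 min after ip drug or saline. Percent change in rotarod time was taken against controls. ED50 is the dose cutting rotarod time by 50%, estimated by probit analysis. At least 20 animals per drug.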

[21] = Acute toxicity in mice after 2 hours when administered intraperitoneally; format: organism-based; conditions: mouse, in vivo, ip; method in brief: as §4
Mus musculus [22] = test: Compound was tested for rotarod motor coordination in mice when administered perorally; format: functional; conditions: po
Method in brief: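 Modified Dunham–Miya rotarod test. Groups of five male Royal Hart mice (20–25 g) were trained on a 15 rpm corrugated rod for 60–90 s, then retested 30 and 60 min after drug or saline (ip or oral). Percent change in riding time versus controls; ED50 is the dose giving a 50% decrease, by probit analysis.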

Rattus norvegicus [23] = test: Righting reflex effect in rats was tested when the compound was administered perorally; format: functional; conditions: po; method in brief: as §5
Mus musculus [24] = test: Righting reflex effect in mice was tested when the compound was administered intraperitoneally; format: functional; conditions: ip; method in brief: as §3
Mus musculus [25] = test: Docility effect in mice was tested when the compound was administered perorally; format: functional; conditions: po; method in brief: as §7
Mus musculus [26] = test: Docility effect in mice was tested when the compound was administered ip; format: functional; method in brief: as §3
[27] = Acute toxicity in rats after 2 hours when administered perorally; format: organism-based; conditions: rat, in vivo, po; method in brief: as §8
Mus musculus [28] = test: Righting reflex effect in mice was tested when the compound was administered perorally; format: functional; conditions: po; method in brief: as §6

Question: Which ED50 (Mus musculus [1]) does the source give for CC1(C)OC(C)(C)c2nc(-c3ccc(Cl)cn3)nnc21 here?
Answer: 66.7 mg/kg

Question: With CC1(C)Cc2nnc(-c3cccc([N+](=O)[O-])c3)[n+]([O-])c2C(C)(C)O1 as the molecule, how does the ED50 (Mus musculus [1]) read?
Answer: 500 mg/kg

Question: With CC1(C)OC(C)(C)C(N=N)=C1O as the molecule, how does the ED50 (Mus musculus [1]) read?
Answer: 133 mg/kg

Question: For CC1(C)OC(C)(C)c2c1nnc(-c1cccc(F)c1)[n+]2[O-], which ED50 (Mus musculus [1]) is on record?
Answer: 74.9 mg/kg

Question: For CC1(C)OC(C)(C)c2c1ncc(-c1ccccc1)[n+]2[O-].Cl, which ED50 (Mus musculus [1]) is on record?
Answer: 1000 mg/kg

Question: With CCCc1nc(-c2ccccn2)nnc1C as the molecule, how does the ED50 (Mus musculus [2]) read?
Answer: Toxic

Question: Which ED50 (Mus musculus [1]) does the source give for CC1(C)Cc2nnc(-c3ccccc3)[n+]([O-])c2C(C)(C)O1 here?
Answer: 122 mg/kg

Question: Which ED50 (Mus musculus [1]) does the source give for CC1(C)NC(C)(C)c2c1nnc(-c1ccccc1)[n+]2[O-] here?
Answer: 1000 mg/kg

Question: With CC1(C)OC(C)(C)c2nnc(-c3ccccc3)cc21.Cl as the molecule, how does the ED50 (Mus musculus [1]) read?
Answer: 112 mg/kg

Question: Which ED50 (Mus musculus [1]) does the source give for CC1(C)OC(C)(C)c2c1nnc(-c1cccc(C(F)(F)F)c1)[n+]2[O-] here?
Answer: 66.7 mg/kg

Question: Which ED50 (Mus musculus [1]) does the source give for CC1(C)C=CC(C)(C)c2nc(-c3cccc(S(N)(=O)=O)c3)nnc21 here?
Answer: 1000 mg/kg

Question: For CCCc1nnc(-c2ccccn2)nc1C, which ED50 (Mus musculus [2]) is on record?
Answer: Toxic

Question: For CC1(C)OC(C)(C)c2nc(-c3ccccn3)nnc21, which ED50 (Mus musculus [1]) is on record?
Answer: 21 mg/kg

Question: For CC1(C)C/C(=N\Nc2ccccc2)C(C)(C)O1, which ED50 (Mus musculus [1]) is on record?
Answer: 162 mg/kg

Question: For Cc1cccc(-c2nnc3c([n+]2[O-])C(C)(C)OC3(C)C)c1, which ED50 (Mus musculus [1]) is on record?
Answer: 150 mg/kg

Question: Which ED50 (Mus musculus [1]) does the source give for Cc1ccc(-c2nnc3c([n+]2[O-])C(C)(C)OC3(C)C)cc1C here?
Answer: 133 mg/kg

Question: For Cc1ccccc1-n1c(C)nc2ccccc2c1=O [METHAQUALONE], which ED50 (Mus musculus [3]) is on record?
Answer: 45 mg/kg

Question: And the ED50 (Mus musculus [4])?
Answer: 29 mg/kg

Question: And the LD50 at 72 h [5]?
Answer: > 400 mg/kg

Question: And the LD50 at 72 h [6]?
Answer: 470 mg/kg

Question: And the ED50 (Mus musculus [7])?
Answer: 39 mg/kg

Question: What about the ED50 (Mus musculus [8]) of the same molecule?
Answer: 25 mg/kg

Question: What about the ED50 (Rattus norvegicus [9]) of the same molecule?
Answer: 23 mg/kg

Question: What about the ED50 (Mus musculus [10]) of the same molecule?
Answer: 25 mg/kg

Question: What about the LD50 at 2 h [11] of the same molecule?
Answer: > 400 mg/kg

Question: What about the ED50 (Mus musculus [12]) of the same molecule?
Answer: 23 mg/kg

Question: What about the ED50 (Mus musculus [13]) of the same molecule?
Answer: 19 mg/kg

Question: What about the ED50 (Mus musculus [14]) of the same molecule?
Answer: 25 mg/kg

Question: And the ED50 (Mus musculus [15])?
Answer: 34 mg/kg

Question: And the ED50 (Mus musculus [16])?
Answer: 30 mg/kg

Question: What about the ED50 (Rattus norvegicus [17]) of the same molecule?
Answer: 44 mg/kg

Question: What about the ED50 (Mus musculus [1]) of the same molecule?
Answer: 20 mg/kg

Question: And the LD50 at 72 h [18]?
Answer: 185 mg/kg

Question: What about the ED50 (Mus musculus [19]) of the same molecule?
Answer: 37 mg/kg

Question: What about the ED50 (Mus musculus [20]) of the same molecule?
Answer: 25 mg/kg

Question: And the LD50 at 2 h [21]?
Answer: 565 mg/kg

Question: And the ED50 (Mus musculus [22])?
Answer: 36 mg/kg

Question: And the ED50 (Rattus norvegicus [23])?
Answer: 52 mg/kg

Question: And the ED50 (Mus musculus [24])?
Answer: 34 mg/kg

Question: And the ED50 (Mus musculus [25])?
Answer: 20 mg/kg

Question: And the ED50 (Mus musculus [26])?
Answer: 31 mg/kg

Question: And the LD50 at 2 h [27]?
Answer: > 800 mg/kg

Question: What about the ED50 (Mus musculus [28]) of the same molecule?
Answer: 23 mg/kg

Question: For CC1(C)OC(C)(C)c2nc(-c3ccncc3)nnc21, which ED50 (Mus musculus [1]) is on record?
Answer: 56.2 mg/kg

Question: Which ED50 (Mus musculus [1]) does the source give for CC1(C)C/C(=N\Nc2ccccc2[N+](=O)[O-])C(C)(C)O1 here?
Answer: 1000 mg/kg
